Experimental data taken from ChEMBL document CHEMBL2321837, “Discovery of novel inhibitors targeting the Mycobacterium tuberculosis O-acetylserine sulfhydrylase (CysK1) using virtual high-throughput screening” (Bioorg Med Chem Lett, 2013).
Values after ≈ are worked out from the molar mass of the structure shown.

Legend:
[1] = Cytotoxicity against HEK293T cells assessed as growth inhibition at 50 uM by MTT assay relative to control; type: cell-based, HEK-293T; conditions: human, read-out: GI
[2] = system: Mycobacterium tuberculosis; assay: Antimycobacterial activity against Mycobacterium tuberculosis H37Rv ATCC 27294 assessed as growth inhibition by NCCLS agar dilution method; type: functional
Method in brief: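 M. tuberculosis H37Rv (ATCC27294) agar dilution, compounds 50 to 0.78 µg/mL in duplicates. MIC taken as lowest concentration completely inhibiting growth; isoniazid and ethambutol as reference compounds.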

[3] = Cytotoxicity against HEK293T cells assessed as growth inhibition at 25 uM by MTT assay relative to control; type: cell-based, HEK-293T; conditions: human, read-out: GI
[4] = target: O-acetylserine sulfhydrylase (Mycobacterium tuberculosis) (UniProt P9WP55); assay: Inhibition of Mycobacterium tuberculosis CysK1 using O-acetyl-L-serine as substrate assessed as L-cycteine formation at 100 uM after 5 mins by spectrophotometric analysis relative to control
Method in brief: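 Single-point screen of compounds at 100 µM. Assay mix (MOPS pH 7.0, O-acetyl-L-serine, CysK1) was preincubated 5 min at room temperature, then started with 1 mM sodium sulphide for 20 min. It was stopped with trichloroacetic acid (final 16.6%), then acid-ninhydrin reagent was added and heated at 96 °C for 10 min. After 1:1 ethanol dilution, OD was read at 560 nm; triplicates. Controls were DFSI tetrapeptide (100 µM, 100% inhibition) and no inhibitor (0%).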

[5] = target: T1, O-acetylserine sulfhydrylase (Mycobacterium tuberculosis, UniProt P9WP55); assay: Competitive inhibition of Mycobacterium tuberculosis CysK1
Method in brief: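 Purified CysK1 preincubated 5 min at room temperature with 1:3 serial compound dilutions in 100 mM MOPS pH 7.0 and 2 mM O-acetyl-L-serine, 5% DMSO final. Reaction started with sodium sulphide (1 mM final); aliquots were taken at time intervals. L-cysteine was measured by acid-ninhydrin (96 °C, 10 min) at 560 nm. IC50 came from sigmoid fits of specific activity.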

[6] = target: T1, O-acetylserine sulfhydrylase; assay: Inhibition of Mycobacterium tuberculosis CysK1 using O-acetyl-L-serine as substrate assessed as L-cycteine formation after 5 mins by spectrophotometric analysis
Method in brief: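 Dose–response: serial 1:3 dilutions prepared in 50% DMSO (final DMSO 5%). Final mix was 100 mM MOPS pH 7.0, 2 mM O-acetyl-L-serine, […] CysK1, preincubated 5 min at room temperature. The reaction was started with sodium sulphide (final 1 mM). Aliquots taken at time intervals were assayed for L-cysteine by acid-ninhydrin. Specific activity vs concentration was fitted to a sigmoid for IC50.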

SMILES | inhibition at 50 µM [1] | MIC [2] | inhibition at 25 µM [3] | inhibition [4] | Ki [5] | IC50 [6]
Cc1ccccc1C1NC(=O)N=C2C1C(=O)N=C1SC([N+](=O)[O-])=CN12 (stereo not drawn) | 20.4% | 70 µM (≈ 25 µg/mL) | 6% | 103% |  | 
NNC(=O)c1ccncc1 [ISONIAZID] |  | 0.72 µM (≈ 0.0987 µg/mL) |  |  |  | 
O=C1N=C2SC([N+](=O)[O-])=CN2C2=NC(=S)NC(c3ccc([N+](=O)[O-])cc3)C12 (stereo not drawn) | 6.6% | 61.8 µM (≈ 25 µg/mL) | 1.64% | 70.6% |  | 
CN(C)c1ccc(C2NC(=S)N=C3C2C(=O)N=C2SC([N+](=O)[O-])=CN23)cc1 (stereo not drawn) | 26.8% | 15.5 µM (≈ 6.24 µg/mL) | 8% | 100% |  | 
COc1ccc(C2NC(=O)N=C3C2C(=O)N=C2SC([N+](=O)[O-])=CN23)cc1 (stereo not drawn) | 7.3% | 134 µM (≈ 50 µg/mL) | 0% | 93.9% |  | 
CC[C@H](C)[C@H](NC(=O)[C@H](CO)NC(=O)[C@H](Cc1ccccc1)NC(=O)[C@@H](N)CC(=O)O)C(=O)O |  |  |  |  | 5 µM | 7.4 µM
CC[C@@H](CO)NCCN[C@@H](CC)CO [ETHAMBUTOL] |  | 4.71 µM (≈ 0.962 µg/mL) |  |  |  | 
O=C1N=C2C(C(=O)N=C3SC([N+](=O)[O-])=CN32)C(c2ccccc2[N+](=O)[O-])N1 (stereo not drawn) | 0% | 129 µM (≈ 50 µg/mL) | 0% | 93% |  | 
O=C1N=C2C(C(=O)N=C3SC([N+](=O)[O-])=CN32)C(c2c(Cl)cccc2Cl)N1 (stereo not drawn) | 0% | 121 µM (≈ 50 µg/mL) | 0% | 57.8% |  | 
O=C1N=C2SC([N+](=O)[O-])=CN2C2=NC(=S)NC(c3c(Cl)cccc3Cl)C12 (stereo not drawn) | 30.7% | 58.4 µM (≈ 25 µg/mL) | 21.3% | 113% |  | 
O=C1N=C2C(C(=O)N=C3SC([N+](=O)[O-])=CN32)C(c2ccccc2O)N1 (stereo not drawn) | 0% | 69.6 µM (≈ 25 µg/mL) | 0% | 107% |  | 
O=C1N=C2SC([N+](=O)[O-])=CN2C2=NC(=S)NC(c3ccc(Br)cc3)C12 (stereo not drawn) | 6.5% | 28.5 µM (≈ 12.5 µg/mL) | 2.5% | 65.6% |  | 
O=C1N=C2C(C(=O)N=C3SC([N+](=O)[O-])=CN32)C(c2ccccc2)N1 (stereo not drawn) | 3.8% | > 146 µM | 1.6% | 84.1% |  | 
O=C1N=C2SC([N+](=O)[O-])=CN2C2=NC(=S)NC(c3ccc(F)cc3)C12 (stereo not drawn) | 43.4% | 16.6 µM (≈ 6.26 µg/mL) | 30.6% | 60% |  | 
Cc1ccccc1C1NC(=S)N=C2C1C(=O)N=C1SC([N+](=O)[O-])=CN12 (stereo not drawn) | 18.8% | 33.5 µM (≈ 12.5 µg/mL) | 3.6% | 15.9% |  | 17.7 µM
O=C1N=C2C(C(=O)N=C3SC([N+](=O)[O-])=CN32)C(c2ccccc2C(F)(F)F)N1 (stereo not drawn) | 13.1% | 7.6 µM (≈ 3.13 µg/mL) | 5.7% | 13.8% |  | 17.7 µM
O=C1N=C2SC([N+](=O)[O-])=CN2C2=NC(=S)NC(c3ccccc3O)C12 (stereo not drawn) | 12% | 33.3 µM (≈ 12.5 µg/mL) | 0.1% | 68.8% |  | 

SMILES | inhibition at 50 µM [1] | MIC [2] | inhibition at 25 µM [3] | inhibition [4] | Ki [5] | IC50 [6]
COc1cc(C2NC(=S)N=C3C2C(=O)N=C2SC([N+](=O)[O-])=CN23)ccc1O (stereo not drawn) | 1.35% | 123 µM (≈ 50 µg/mL) | 0% | 89.2% |  | 
O=C1N=C2C(C(=O)N=C3SC([N+](=O)[O-])=CN32)C(c2ccc(Cl)cc2)N1 (stereo not drawn) | 0% | 66.2 µM (≈ 25 µg/mL) | 0% | 80% |  | 
COc1ccc(C2NC(=S)N=C3C2C(=O)N=C2SC([N+](=O)[O-])=CN23)cc1 (stereo not drawn) | 14.6% | 32.1 µM (≈ 12.5 µg/mL) | 0.2% | 9.1% |  | 22.7 µM
O=C1N=C2SC([N+](=O)[O-])=CN2C2=NC(=S)NC(c3ccc(Cl)cc3)C12 (stereo not drawn) | 14.6% | 15.9 µM (≈ 6.26 µg/mL) | 7.4% | 102% |  | 
O=C1N=C2SC([N+](=O)[O-])=CN2C2=NC(=S)NC(c3cccc(Br)c3)C12 (stereo not drawn) | 13.5% | 7.1 µM (≈ 3.11 µg/mL) | 6% | 39.9% |  | 
O=C1N=C2C(C(=O)N=C3SC([N+](=O)[O-])=CN32)C(c2cccc(Br)c2)N1 (stereo not drawn) | 2.8% | 14.8 µM (≈ 6.25 µg/mL) | 0% | 60.1% |  | 
COc1cc(C2NC(=O)N=C3C2C(=O)N=C2SC([N+](=O)[O-])=CN23)ccc1O (stereo not drawn) | 0% | 128 µM (≈ 50 µg/mL) | 0% | 90.5% |  | 
Cc1ccc(C2NC(=O)N=C3C2C(=O)N=C2SC([N+](=O)[O-])=CN23)cc1 (stereo not drawn) | 0% | 70 µM (≈ 25 µg/mL) | 0% | 57.7% |  | 
O=C1N=C2SC([N+](=O)[O-])=CN2C2=NC(=S)NC(c3ccccc3)C12 (stereo not drawn) | 25.3% | 69.6 µM (≈ 25 µg/mL) | 0% | 90.4% |  | 
O=C1N=C2C(C(=O)N=C3SC([N+](=O)[O-])=CN32)C(c2ccc(F)cc2)N1 (stereo not drawn) | 10.7% | 17.3 µM (≈ 6.25 µg/mL) | 5.4% | 100% |  | 
O=C1N=C2C(C(=O)N=C3SC([N+](=O)[O-])=CN32)C(c2ccc([N+](=O)[O-])cc2)N1 (stereo not drawn) | 9.4% | 129 µM (≈ 50 µg/mL) | 2.6% | 54.7% |  | 
O=C1N=C2SC([N+](=O)[O-])=CN2C2=NC(=S)NC(c3ccccc3[N+](=O)[O-])C12 (stereo not drawn) | 8.7% | 30.9 µM (≈ 12.5 µg/mL) | 1% | 11.3% |  | 30.3 µM
O=C1N=C2SC([N+](=O)[O-])=CN2C2=NC(=S)NC(c3ccccc3C(F)(F)F)C12 (stereo not drawn) | 52.2% | 7.3 µM (≈ 3.12 µg/mL) | 27.7% | 89.4% |  | 
O=C1N=C2C(C(=O)N=C3SC([N+](=O)[O-])=CN32)C(c2ccc(Br)cc2)N1 (stereo not drawn) | 11.2% | 29.6 µM (≈ 12.5 µg/mL) | 6.1% | 89.1% |  | 
Cc1ccc(C2NC(=S)N=C3C2C(=O)N=C2SC([N+](=O)[O-])=CN23)cc1 (stereo not drawn) | 14.7% | 67 µM (≈ 25 µg/mL) | 0% | 106% |  | 
CN(C)c1ccc(C2NC(=O)N=C3C2C(=O)N=C2SC([N+](=O)[O-])=CN23)cc1 (stereo not drawn) | 4.9% | 32.4 µM (≈ 12.5 µg/mL) | 0% | 92.7% |  | 
